Measurements as given in ChEMBL document CHEMBL1133666, “Esterase-sensitive nitric oxide donors of the diazeniumdiolate family: in vitro antileukemic activity” (J Med Chem, 2000).

Assays:
HL-60 [1] = assay: Inhibitory activity towards HL-60 cells at 72 hours; assay type: functional, cell-based; settings: Homo sapiens, HL-60, 72 h
Method in brief: (§1)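 Leukemia cells seeded at 150 000 cells/mL in RPMI-1640 with 10% FBS, 37 °C, 5% CO₂, 1 mL per well. NO donors added at culture initiation. Cells harvested at 72 h and washed twice in PBS. Viable cells counted by Trypan blue exclusion. IC50 calculated from the concentration–growth curve. Means ± SEM of at least three separate experiments.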

HL-60 [2] = assay: Within 24 hr at initial concentrations of 50 uM, apoptosis induction was evaluated in HL-60 cells; assay type: functional
Method in brief: (§2)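 Cells grown at 150 000 cells/mL in RPMI-1640 with 10% FBS, 37 °C, 5% CO₂, with compound added at culture start and read at 24 h. Cells washed in PBS and lysed in 0.2% NP40/5% BSA in PBS with propidium iodide and RNase A. Flow cytometry scored the low-DNA-content (apoptotic) fraction as percent of cells. Means ± SEM of ≥3 experiments.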

U-937 [3] = assay: Inhibitory activity towards U937 cells at 72 hours; assay type: functional, cell-based; settings: Homo sapiens, U-937, 72 h; method in brief: as §1
U-937 [4] = assay: Within 24 hr at initial concentrations of 50 uM, apoptosis induction was evaluated in U937 cells; assay type: functional; method in brief: as §2
HL-60 [5] = assay: Inhibitory activity towards HL-60 cells at concentration of 100 uM; assay type: functional; settings: Homo sapiens; method in brief: as §1
U-937 [6] = assay: Inhibitory activity towards U937 cells at concentration of 100 uM; assay type: functional; settings: Homo sapiens; method in brief: as §1

Compound	IC50 (HL-60 [1]) [µM]	IC50 (U-937 [3]) [µM]	Apoptosis induction (HL-60 [2]) [%]	Apoptosis induction (U-937 [4]) [%]	inhibition at 100 µM (HL-60 [5]) [%]	inhibition at 100 µM (U-937 [6]) [%]
CCN(CC)/[N+]([O-])=N/O	> 600	–	–	–	–	–
CCN(CC)/[N+]([O-])=N/OCCSC(C)=O	–	–	–	–	90	48

The next lines start with results.

IC50 (HL-60 [1]) [µM]	IC50 (U-937 [3]) [µM]	Compound	Apoptosis induction (HL-60 [2]) [%]	Apoptosis induction (U-937 [4]) [%]	inhibition at 100 µM (HL-60 [5]) [%]	inhibition at 100 µM (U-937 [6]) [%]
8.3	53	CCN(CC)/[N+]([O-])=N/OCOC(C)=O	50	35	–	–
6.4	53	CC(=O)OCO/N=[N+](\[O-])N1CCCC1	57	40	–	–
> 600	–	[O-]/[N+](=N\O)N1CCCC1	–	–	–	–
